Assays:
5637 [1] = assay: Growth inhibition of human 5637 cells at 12.5 uM after 96 hrs by crystal violet assay; assay type: functional; details: Homo sapiens, 5637, 96 h
Procedure, shortened: (§1)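 Adherent lines from DSMZ grown in RPMI 1640 with 10% FCS plus penicillin G/streptomycin. Seeded at 1000 cells/well 24 h before dosing, with an untreated plate fixed at dosing as the time-zero reference. Compounds came from DMSO series, five concentrations at 0.1% final DMSO, eight wells each. Exposure was continuous for 96 h. Cells were glutaraldehyde-fixed, stained with 0.02% crystal violet, dye eluted in 70% ethanol, OD 570 nm. Results are corrected T/C% against time-zero.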

MCF7 = assay: Antiproliferative activity against human MCF7 cells after 96 hrs by crystal violet assay; assay type: functional, cell-based; details: MCF7, 96 h; procedure, shortened: as §1
[2] = Antiproliferative activity against human KYSE70 cells after 96 hrs by crystal violet assay; assay type: functional, cell-based; details: KYSE-70, 96 h; procedure, shortened: as §1
5637 [3] = assay: Antiproliferative activity against human 5637 cells after 96 hrs by crystal violet assay; assay type: functional, cell-based; details: Homo sapiens, 5637, 96 h; procedure, shortened: as §1
A-427 = assay: Antiproliferative activity against human A427 cells after 96 hrs by crystal violet assay; assay type: functional, cell-based; details: A-427, 96 h; procedure, shortened: as §1
[4] = Growth inhibition of human KYSE70 cells at 12.5 uM after 96 hrs by crystal violet assay; assay type: functional; details: KYSE-70, 96 h; procedure, shortened: as §1

Compound	inhibition at 12.5 µM 5637 [1] [%]	IC50 (MCF7) [µM]	IC50 [2] [µM]	IC50 5637 [3] [µM]	IC50 (A-427) [µM]	inhibition at 12.5 µM [4] [%]
C[C@@H]1O[C@@H](N2C(=O)/C(=C3\Nc4ccccc4C3=O)c3ccccc32)[C@H](O)[C@H](O)[C@H]1O	< 20	0.67	> 25	> 25	> 25	< 20
O=C1/C(=C2/C(=O)N([C@@H]3O[C@H](CO)[C@H](O)[C@H](O)[C@H]3O)c3ccccc32)Nc2ccccc21		25.8	41.5	24.9	13.2	
C[C@@H]1O[C@@H](N2C(=O)/C(=C3\Nc4ccc(Cl)cc4C3=O)c3ccccc32)[C@H](O)[C@H](O)[C@H]1O		6.96	15.3	12.9		
COc1cc([C@@H]2c3cc4c(cc3[C@@H](O[C@@H]3O[C@@H]5CO[C@@H](C)O[C@H]5[C@H](O)[C@H]3O)[C@H]3COC(=O)[C@H]23)OCO4)cc(OC)c1O [ETOPOSIDE]		0.5	0.94	0.54	0.13	
C[C@@H]1O[C@H](N2C(=O)/C(=C3\Nc4ccc(Cl)cc4C3=O)c3ccccc32)[C@H](O)[C@H](O)[C@H]1O		7.98	5.94	8.23		
O=C(O)CCCc1ccc(N(CCCl)CCCl)cc1 [CHLORAMBUCIL]		18.4	38.4	6.55	9.5	
Cc1cc(C)c2c(c1)N([C@H]1O[C@@H](C)[C@H](O)[C@@H](O)[C@H]1O)C(=O)/C2=C1\Nc2ccccc2C1=O	< 20	6.16	> 12.5	> 12.5		< 20
O=C1/C(=C2/C(=O)N([C@@H]3O[C@H](CO)[C@@H](O)[C@H](O)[C@H]3O)c3ccccc32)Nc2ccccc21		15.7	28.9	14.4	11.8	
C[C@@H]1O[C@H](N2C(=O)/C(=C3\Nc4ccccc4\C3=N/O)c3ccccc32)[C@H](O)[C@H](O)[C@H]1O		17	15.4	15.5		
Nc1ncn([C@@H]2O[C@H](CO)[C@@H](O)[C@H]2O)c(=O)n1 [AZACITIDINE]		6.78	1.59	1.73	0.63	
C[C@@H]1O[C@H](N2C(=O)/C(=C3\Nc4ccccc4C3=O)c3ccccc32)[C@H](O)[C@H](O)[C@H]1O		0.76	> 12.5	> 12.5	> 12.5	
O=C1/C(=C2/C(=O)N([C@@H]3O[C@H](CO)[C@@H](O)[C@H](O)[C@@H]3O)c3ccccc32)Nc2ccccc21		4.22	11.8	10.6	5.55	

— ChEMBL document CHEMBL1150294, “Synthesis of indirubin-N'-glycosides and their anti-proliferative activity against human cancer cell lines” (Bioorg Med Chem, 2008)
